The source of these data is ChEMBL document CHEMBL1759908, “Design, synthesis and potential 6 Hz psychomotor seizure test activity of some novel 2-(substituted)-3-{[substituted]amino}quinazolin-4(3H)-one” (Eur J Med Chem, 2011).

Data set [1] relates to Mus musculus. The data set can be described thus: Anticonvulsant activity in CF1 mouse assessed as protection against 32 mA-current- for 3 secs induced seizure at 100 mg/kg, ip after 4 hrs by 6Hz psychomotor seizure test. Also on record: dose 100 mg/kg. Format: functional, organism-based. In short, it runs like this: (§1)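 Male CF-1 mice (18-25 g) received 100 mg/kg i.p. as a suspension in 0.5% methylcellulose. At 0.25, 0.5, 1.0, 2.0 and 4.0 h, four mice per time point were stimulated through corneal electrodes (32 mA, 3 s, 6 Hz). Mice without psychomotor seizure behaviour were counted as protected. Results are reported as number protected over number tested.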

Data set [2] deals with Mus musculus. As to the kind of experiment: Neurotoxicity in CF1 mouse assessed as minimal motor impairment at 100 mg/kg, ip after 1 min by rotarod test. Also on record: dose 100 mg/kg, route intraperitoneal. The settings on record: in vivo. Type of data set: toxicity, organism-based. The method in brief:
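Neurotoxicity was scored as minimal motor impairment on the rotarod. Male CF-1 mice (18-25 g) received 100 mg/kg i.p. as a 0.5% methylcellulose suspension. Results are given as number toxic over number tested.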

Data set [3] concerns Mus musculus. The data set can be described thus: Anticonvulsant activity in CF1 mouse assessed as protection against 32 mA-current- for 3 secs induced seizure at 100 mg/kg, ip after 0.5 hr by 6Hz psychomotor seizure test. Type of data set: functional. The method in brief: as §1
A short description of data set [4]: Lipophilicity, log P of the compound in octanol-phosphate buffer. Format: physicochemical. In short, it runs like this: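 Experimental log P was measured by octanol-phosphate buffer partition. The mixture stood 24 h at room temperature and was then equilibrated 6 h in a separating funnel. Phases were separated and membrane-filtered, and drug in the aqueous phase was quantified by UV spectroscopy.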

Data set [5] can be described thus: Neuroprotective activity against kainic acid induced toxicity in hippocampus slices after 4 hrs propidium iodide staining. Format: functional, tissue-based. The method in brief: (§2)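 Organotypic hippocampal slice cultures were exposed to NMDA or kainic acid alone, or with the investigational compound, in the presence of propidium iodide. Cell death was read as propidium iodide fluorescence intensity and compared with slices given excitotoxin alone.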

Data set [6] relates to Mus musculus. As to the kind of experiment: Anticonvulsant activity in CF1 mouse assessed as protection against 32 mA-current- for 3 secs induced seizure at 100 mg/kg, ip after 2 hrs by 6Hz psychomotor seizure test. Type of data set: functional. The note with it: route intraperitoneal. In short, it runs like this:
as §1

For data set [7], the system named is Mus musculus. As to the kind of experiment: Anticonvulsant activity against 32 mA-current- for 3 secs induced seizure in ip dosed CF1 mouse after 0.5 hr by 6Hz psychomotor seizure test. Type of data set: functional. In short, it runs like this: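 Quantitative 6 Hz test in male CF-1 mice. The compound was suspended in 0.5% methylcellulose and given i.p. at 50, 100, 200 and 350 mg/kg, eight mice per dose. Mice were stimulated through corneal electrodes (32 mA, 3 s) at a 0.5 h time of peak effect. ED50 was derived from the number of mice protected per dose.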

Data set [8] can be described thus: Neuroprotective activity against N-methyl-D-aspartate induced toxicity in hippocampus slices after 4 hrs propidium iodide staining. Type of data set: functional, tissue-based. The method in brief: as §2
In data set [9] the test system is Mus musculus. As to the kind of experiment: Anticonvulsant activity in CF1 mouse assessed as protection against 32 mA-current- for 3 secs induced seizure at 100 mg/kg, ip after 0.25 hr by 6Hz psychomotor seizure test. Format: functional. The settings on record: route intraperitoneal. The method in brief:
as §1

For data set [10], the system named is Mus musculus. The data set can be described thus: Anticonvulsant activity in CF1 mouse assessed as protection against 32 mA-current- for 3 secs induced seizure at 100 mg/kg, ip after 1 hr by 6Hz psychomotor seizure test. The settings on record: route intraperitoneal. Type of data set: functional. In short, it runs like this: as §1
Data set [11] can be described thus: Toxicity in ip dosed CF1 mouse after 0.5 hr. Type of data set: organism-based. The settings on record: in vivo. In short, it runs like this: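 Quantitative toxicity test in male CF-1 mice dosed i.p. (0.5% methylcellulose suspension) at 50, 100, 200 and 350 mg/kg, eight mice per dose. Motor impairment was scored at 0.5 h and TD50 derived from the number of toxic mice over the number tested.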

The source made the active and inactive calls. No cut-off for these calls is given here.

Consider `Cc1cc(Oc2ccc(/C=N/n3c(-c4ccccc4)nc4ccccc4c3=O)cc2)ccc1Cl`, for which the result in [1], in data set [5] and in data set [8] was inactive. In addition, the Activity result is given as “Non-toxic” in data set [2]; 100% in data set [3] (route intraperitoneal); 25% in data set [6]; 75% in data set [9]; 25% in [10]. For the same molecule, in data set [3], the outcome was Active. In data set [4], this molecule showed a logP of 6.52. The ED50 in data set [7] is over 350 mg/kg. Besides, the TD50 at 0.5 h in data set [11] is over 350 mg/kg.
